Experiment [1] addresses Kappa-type opioid receptor (Cavia porcellus) (UniProt P41144). The experiment is described as follows: Ratio of IC50 for central and peripheral kappa opioid receptor binding in guinea pig.
For experiment [2], the species on record is Cavia porcellus. The experiment is described as follows: Selectivity as ratio of IC50 for mu and kappa opioid receptors.
In experiment [3] the target is Kappa-type opioid receptor (Cavia porcellus, UniProt P41144). The experiment is described as follows: Binding affinity against Opioid receptor kappa 1 of Guinea pig brain homogenate using [3H]U-69593. The class given is tissue-based.
The species named for experiment [4] is Cavia porcellus. The experiment is described as follows: Binding affinity against smooth muscle tissue of Guinea pig ileum. The class given is functional. In a few lines: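 Longitudinal muscle–myenteric plexus strips from male Hartley guinea pigs (250–500 g) in oxygenated Krebs buffer at 37 °C under 1 g tension. Transmural stimulation at 0.1 Hz, 0.4 ms, supramaximal voltage, with no peptidase inhibitors. Cumulative agonist doses every 3 min; % inhibition of contraction height measured. IC50 from a Hill-equation fit of mean data from 2–4 tissues.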

The nature of experiment [5]: Selectivity as ratio of IC50 for delta and mu opioid receptors. To be noted: Cavia porcellus.
Experiment [6] concerns the target Mu-type opioid receptor (Cavia porcellus, UniProt P97266). The experiment is described as follows: Binding affinity against Opioid receptor mu 1 from Guinea pig brain homogenate using [3H]DAMGO. The class given is tissue-based.

Each structure is given as a SMILES string. *1 amine or outer side, *2 acyl side, *3 side chain or, on linkers, in order; H or OH if unused. Where a SMILES comes first, the peptide text is derived from it. Side-chain parts run from the residue outwards. [ ]: non-standard residue; d: D form. The star is where a group is joined. X2 = CC[C@H](C)[C@H](NC[C@H](CCCCN)N*)C(=O)N[C@@H](CCCN=C(N)N)C(=O)N1CCC[C@H]1C(=O)N[C@@H](CCCCN)C(N)=O; N(2-aminoethyl)Phe = O=C([C@H](Cc1ccccc1)N(CCN[*:3])[*:1])[*:2]; X4 = CC(C)C[C@@H](CN([C@@H](CCCN=C(N)N)C(=O)[*:2])[*:1])N[*:3]; X5 = NCCCC[C@@H](CN([C@@H](CCCN=C(N)N)C(=O)[*:2])[*:1])N[*:3]; X1 = CC(C)C[C@@H](C(=O)[*:2])N(C[C@H](Cc1ccccc1)N[*:3])[*:1]

Chain of Kappa-type opioid receptor (Cavia porcellus) (P41144 whole entry): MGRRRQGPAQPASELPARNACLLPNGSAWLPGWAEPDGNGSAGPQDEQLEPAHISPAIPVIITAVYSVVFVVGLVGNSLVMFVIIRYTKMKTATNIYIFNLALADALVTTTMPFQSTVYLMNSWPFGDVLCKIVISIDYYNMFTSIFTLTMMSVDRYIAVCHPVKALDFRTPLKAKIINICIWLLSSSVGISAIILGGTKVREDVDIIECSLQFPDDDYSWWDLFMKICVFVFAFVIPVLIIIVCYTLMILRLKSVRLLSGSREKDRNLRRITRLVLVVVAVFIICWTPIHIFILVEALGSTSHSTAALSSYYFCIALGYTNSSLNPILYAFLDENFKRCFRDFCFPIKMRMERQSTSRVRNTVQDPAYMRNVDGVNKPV
Chain of Kappa-type opioid receptor (P41144 whole entry): as above
Chain of Mu-type opioid receptor (P97266 whole entry): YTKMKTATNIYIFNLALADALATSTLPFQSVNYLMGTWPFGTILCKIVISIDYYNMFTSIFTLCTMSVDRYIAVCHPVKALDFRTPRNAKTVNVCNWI

Consider `CC[C@H](C)[C@H](NC(=O)[C@H](CCCN=C(N)N)NC(=O)[C@H](CCCN=C(N)N)NC(=O)[C@H](CC(C)C)NC(=O)[C@H](Cc1ccccc1)NC(=O)CNC(=O)CNC[C@@H](N)Cc1ccc(O)cc1)C(=O)N[C@@H](CCCN=C(N)N)C(=O)N1CCC[C@H]1C(=O)N[C@@H](CCCCN)C(N)=O`, for which the Ratio in experiment [1] came to 38.5. Moreover, the Selectivity was determined as 12 in experiment [2] and 25 in experiment [5]. Besides, the IC50 (commonly the concentration at which inhibition is half-maximal) amounted to 8 nM in experiment [3], 308 nM in experiment [4] and 96 nM in experiment [6].

Regarding `CC[C@H](C)[C@H](NC(=O)[C@H](CCCN=C(N)N)NC(=O)[C@H](CCCN=C(N)N)NC(=O)[C@H](CC(C)C)NC(=O)[C@H](Cc1ccccc1)NC(=O)CNC(=O)CNC(=O)[C@@H](N)Cc1ccc(O)cc1)C(=O)N[C@@H](CCCCN)CN1CCC[C@H]1C(=O)N[C@@H](CCCCN)C(N)=O`, the IC50 was 0.24 nM in experiment [3], 2.1 nM in experiment [4] and 5.2 nM in experiment [6].

Consider `CC[C@H](C)[C@@H](CN[C@@H](CCCN=C(N)N)C(=O)N1CCC[C@H]1C(=O)N[C@@H](CCCCN)C(N)=O)NC(=O)[C@H](CCCN=C(N)N)NC(=O)[C@H](CCCN=C(N)N)NC(=O)[C@H](CC(C)C)NC(=O)[C@H](Cc1ccccc1)NC(=O)CNC(=O)CNC(=O)[C@@H](N)Cc1ccc(O)cc1`, for which the IC50 in experiment [3] was found to be 0.36 nM; in experiment [4], 3.7 nM; in experiment [6], 4 nM.

As to `CC[C@H](C)[C@H](NC(=O)[C@H](CCCN=C(N)N)NC[C@H](CCCCN)NC(=O)[C@H](CC(C)C)NC(=O)[C@H](Cc1ccccc1)NC(=O)CNC(=O)CNC(=O)[C@@H](N)Cc1ccc(O)cc1)C(=O)N[C@@H](CCCN=C(N)N)C(=O)N1CCC[C@H]1C(=O)N[C@@H](CCCCN)C(N)=O`, the figures for the IC50 in experiment [3], in experiment [4] and in experiment [6] were 0.9 nM, 70.6 nM and 9 nM, respectively.

For the compound `CC[C@H](C)[C@H](NC[C@H](CCCCN)NC(=O)[C@H](CCCN=C(N)N)NC(=O)[C@H](CC(C)C)NC(=O)[C@H](Cc1ccccc1)NC(=O)CNC(=O)CNC(=O)[C@@H](N)Cc1ccc(O)cc1)C(=O)N[C@@H](CCCN=C(N)N)C(=O)N1CCC[C@H]1C(=O)N[C@@H](CCCCN)C(N)=O` (H-YGGFLR-X2), the half-inhibitory concentration (IC50) in experiment [3] was determined as 0.16 nM; in experiment [4] it was 2.8 nM; in experiment [6], 9.2 nM.

As for `CC[C@H](C)[C@H](NC(=O)[C@H](CCCN=C(N)N)NC(=O)[C@H](CCCN=C(N)N)NC(=O)[C@H](CC(C)C)NC(=O)[C@H](Cc1ccccc1)NCCNC(=O)CNC(=O)[C@@H](N)Cc1ccc(O)cc1)C(=O)N[C@@H](CCCN=C(N)N)C(=O)N1CCC[C@H]1C(=O)N[C@@H](CCCCN)C(N)=O` (H-[N(2-aminoethyl)Phe]([Gly-Tyr])LRRIRPK-NH2), the values for the IC50 in experiment [3], in experiment [4] and in experiment [6] were 17 nM, 20.5 nM and 1040 nM, respectively.

As for `CC[C@H](C)[C@H](NC(=O)[C@H](CCCN=C(N)N)NC(=O)[C@H](CCCN=C(N)N)NC(=O)[C@H](CC(C)C)NC[C@H](Cc1ccccc1)NC(=O)CNC(=O)CNC(=O)[C@@H](N)Cc1ccc(O)cc1)C(=O)N[C@@H](CCCN=C(N)N)C(=O)N1CCC[C@H]1C(=O)N[C@@H](CCCCN)C(N)=O` (H-[X1]([Gly-Gly-Tyr])RRIRPK-NH2), the IC50 in experiment [3] amounted to 0.55 nM; in experiment [4], 16.6 nM; in experiment [6], 12 nM.

Consider `CC[C@H](C)[C@H](NC(=O)[C@H](CCCN=C(N)N)NC(=O)[C@H](CCCN=C(N)N)NC[C@H](CC(C)C)NC(=O)[C@H](Cc1ccccc1)NC(=O)CNC(=O)CNC(=O)[C@@H](N)Cc1ccc(O)cc1)C(=O)N[C@@H](CCCN=C(N)N)C(=O)N1CCC[C@H]1C(=O)N[C@@H](CCCCN)C(N)=O` (H-[X4]([Phe-Gly-Gly-Tyr])RIRPK-NH2), for which, in experiment [1], the Ratio is 30.4. In addition, the results for the Selectivity in experiment [2] and in experiment [5] were 1 and 52, respectively. The IC50 in experiment [3] was determined as 0.61 nM; in experiment [4] it was 21 nM; in experiment [6], 0.64 nM.

For `CC[C@H](C)[C@H](NC(=O)[C@H](CCCN=C(N)N)NC(=O)[C@H](CCCN=C(N)N)NC[C@H](CCCCN)NC(=O)[C@H](Cc1ccccc1)NC(=O)CNC(=O)CNC(=O)[C@@H](N)Cc1ccc(O)cc1)C(=O)N[C@@H](CCCN=C(N)N)C(=O)N1CCC[C@H]1C(=O)N[C@@H](CCCCN)C(N)=O` (H-[X5]([Phe-Gly-Gly-Tyr])RIRPK-NH2), the Ratio in experiment [1] came out at 78.4. The Selectivity in experiment [5] worked out at 59.

The record behind these values is ChEMBL document CHEMBL1128535, “Synthesis using a Fmoc-based strategy and biological activities of some reduced peptide bond pseudopeptide analogues of dynorphin A1” (J Med Chem, 1995).
